Measurements taken from ChEMBL document CHEMBL3792296, “Synthesis and antiproliferative activity of 9-benzylamino-6-chloro-2-methoxy-acridine derivatives as potent DNA-binding ligands and topoisomerase II inhibitors” (Eur J Med Chem, 2016).
Active and inactive are the calls of the source. The calls are words filed in the database; no cut-off is given here.

Tests used:
A549 [1] = assay: Induction of apoptosis in human A549 cells assessed as late apoptotic cells at 5 uM after 48 hrs by Annexin V-FITC/propidium iodide staining based FACS analysis (reference value: 0.62%); assay type: functional
Outline: (§1)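 A549 cells seeded at 2 × 10⁵ per well, incubated overnight, then treated at 0, 5 or 10 µM. The legend gives 36 or 48 h; the methods section states 24 h. Annexin V-FITC/PI kit staining followed by flow cytometry. Early and late apoptotic cells expressed as cumulative percentage relative to control.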

A549 [2] = assay: Induction of apoptosis in human A549 cells assessed as increase in expression of cleaved caspase 3 at 1 to 2.5 uM after 48 hrs by Western blot analysis; assay type: functional, cell-based
Outline: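 A549 cells grown to 80% confluency, treated with graded concentrations for 48 h, then lysed in Tris-HCl/NaCl/Triton X-100 buffer with protease inhibitors. 40 µg protein resolved on 12 or 15% SDS-PAGE and blotted to PVDF. Primary antibodies used at 1:1000 for 6-8 h, HRP anti-rabbit at 1:2000 for 2 h, ECL detection, β-actin as loading control.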

Calf thymus DNA [3] = assay: Binding affinity to calf thymus DNA assessed as bathochromic shift at 10 uM after 5 mins by UV-vis spectrophotometry; assay type: nucleic-acid assay; details: Bos taurus
Outline: (§2)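 ctDNA at 0-44 µM is added to compound at 10 µM final in Tris-HCl buffer (pH 7.4). UV-vis absorption spectra are recorded after 5 min standing. The binding constant K_b is taken from a plot of absorption data against DNA concentration.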

A549 [4] = assay: Cell cycle arrest in human A549 cells assessed as accumulation at G0/G1 phase at 1 uM after 36 hrs by propidium iodide staining based flow cytometry (reference value: 61.65%); assay type: functional
[5] = biological target: T1, DNA topoisomerase 1 (Homo sapiens) (UniProt P11387); assay: Inhibition of human topoisomerase 1 assessed as reduction in enzyme-mediated relaxation of supercoiled pBR322 DNA at 50 to 100 uM after 10 to 15 mins by agarose gel electrophoresis
T1 sequence (whole entry): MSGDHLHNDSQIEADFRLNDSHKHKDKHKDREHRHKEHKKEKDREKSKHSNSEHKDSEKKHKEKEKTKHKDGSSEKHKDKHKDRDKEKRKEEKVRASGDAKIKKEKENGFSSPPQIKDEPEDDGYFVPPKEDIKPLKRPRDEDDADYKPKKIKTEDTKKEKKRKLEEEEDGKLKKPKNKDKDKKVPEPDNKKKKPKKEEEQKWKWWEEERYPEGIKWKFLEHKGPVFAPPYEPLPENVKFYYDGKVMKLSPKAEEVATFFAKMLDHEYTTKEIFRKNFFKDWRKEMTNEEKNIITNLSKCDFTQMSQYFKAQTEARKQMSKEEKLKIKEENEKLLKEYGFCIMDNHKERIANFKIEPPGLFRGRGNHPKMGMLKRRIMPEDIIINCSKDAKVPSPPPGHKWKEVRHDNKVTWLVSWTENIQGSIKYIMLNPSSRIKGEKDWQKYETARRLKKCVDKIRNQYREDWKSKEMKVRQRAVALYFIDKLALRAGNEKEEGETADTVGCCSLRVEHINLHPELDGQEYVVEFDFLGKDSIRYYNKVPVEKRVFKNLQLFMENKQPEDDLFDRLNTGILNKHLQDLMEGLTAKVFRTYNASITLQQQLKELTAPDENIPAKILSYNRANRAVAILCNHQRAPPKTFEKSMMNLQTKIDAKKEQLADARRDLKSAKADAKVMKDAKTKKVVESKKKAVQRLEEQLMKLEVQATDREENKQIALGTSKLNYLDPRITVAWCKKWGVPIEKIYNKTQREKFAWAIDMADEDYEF
Outline: (§3)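 Relaxation of 500 ng supercoiled pBR322 by 1 unit human Topo I or Topo IIα, with or without compound, in 20 µL reaction buffer at 37 °C for 10-15 min. Reactions stopped with loading buffer, run on 0.8% agarose in TAE at 80 V for 30 min. Gels stained with ethidium bromide 2.5 µg/mL and viewed under UV.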

A549 [6] = assay: Induction of apoptosis in human A549 cells assessed as early apoptotic cells at 10 uM after 36 hrs by Annexin V-FITC/propidium iodide staining based FACS analysis (reference value: 0.29%); assay type: functional; outline: as §1
Calf thymus DNA [7] = assay: Binding affinity to calf thymus DNA at 10 uM spectrofluorimetric analysis; assay type: nucleic-acid assay; details: Bos taurus
Outline: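 Compound at 10 µM final in 10 mM Tris-HCl, pH 7.4, titrated with ctDNA at 0-64 µM final. Emission recorded 420-750 nm with excitation at 400 nm using a xenon arc lamp source. Quenching constant K derived by Stern-Volmer fit, F₀/F = 1 + K[Q], where [Q] is the DNA concentration.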

A549 [8] = assay: Cell cycle arrest in human A549 cells assessed as accumulation at G0/G1 phase at 5 uM after 36 hrs by propidium iodide staining based flow cytometry (reference value: 61.65%); assay type: functional
Calf thymus DNA [9] = assay: Binding affinity to calf thymus DNA after 5 mins by UV-vis spectrophotometry; assay type: nucleic-acid assay; details: Bos taurus; outline: as §2
A549 [10] = assay: Induction of apoptosis in human A549 cells assessed as early apoptotic cells at 5 uM after 48 hrs by Annexin V-FITC/propidium iodide staining based FACS analysis (reference value: 0.94%); assay type: functional; outline: as §1
A549 [11] = assay: Cellular uptake in human A549 cells at 1 to 5 uM after 4 hrs by FACS analysis; assay type: ADME, cell-based; details: a549, 4 h
Outline: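 A549 cells treated with 1 or 5 µM for 4 h; 8 and 16 h also examined. Cells trypsinized, pelleted, resuspended in PBS and analysed at once by FACS. Intrinsic compound fluorescence read with 400 nm excitation, at least 10000 cells per sample.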

[12] = biological target: DNA topoisomerase 2-alpha (Homo sapiens) (UniProt P11388); assay: Inhibition of human recombinant topoisomerase 2-alpha expressed in Escherichia coli assessed as reduction in enzyme-mediated relaxation of supercoiled pBR322 DNA at 10 to 50 uM after 10 to 15 mins by agarose gel electrophoresis; outline: as §3
DNA topoisomerase 2-alpha (Homo sapiens), sequence (P11388 whole entry): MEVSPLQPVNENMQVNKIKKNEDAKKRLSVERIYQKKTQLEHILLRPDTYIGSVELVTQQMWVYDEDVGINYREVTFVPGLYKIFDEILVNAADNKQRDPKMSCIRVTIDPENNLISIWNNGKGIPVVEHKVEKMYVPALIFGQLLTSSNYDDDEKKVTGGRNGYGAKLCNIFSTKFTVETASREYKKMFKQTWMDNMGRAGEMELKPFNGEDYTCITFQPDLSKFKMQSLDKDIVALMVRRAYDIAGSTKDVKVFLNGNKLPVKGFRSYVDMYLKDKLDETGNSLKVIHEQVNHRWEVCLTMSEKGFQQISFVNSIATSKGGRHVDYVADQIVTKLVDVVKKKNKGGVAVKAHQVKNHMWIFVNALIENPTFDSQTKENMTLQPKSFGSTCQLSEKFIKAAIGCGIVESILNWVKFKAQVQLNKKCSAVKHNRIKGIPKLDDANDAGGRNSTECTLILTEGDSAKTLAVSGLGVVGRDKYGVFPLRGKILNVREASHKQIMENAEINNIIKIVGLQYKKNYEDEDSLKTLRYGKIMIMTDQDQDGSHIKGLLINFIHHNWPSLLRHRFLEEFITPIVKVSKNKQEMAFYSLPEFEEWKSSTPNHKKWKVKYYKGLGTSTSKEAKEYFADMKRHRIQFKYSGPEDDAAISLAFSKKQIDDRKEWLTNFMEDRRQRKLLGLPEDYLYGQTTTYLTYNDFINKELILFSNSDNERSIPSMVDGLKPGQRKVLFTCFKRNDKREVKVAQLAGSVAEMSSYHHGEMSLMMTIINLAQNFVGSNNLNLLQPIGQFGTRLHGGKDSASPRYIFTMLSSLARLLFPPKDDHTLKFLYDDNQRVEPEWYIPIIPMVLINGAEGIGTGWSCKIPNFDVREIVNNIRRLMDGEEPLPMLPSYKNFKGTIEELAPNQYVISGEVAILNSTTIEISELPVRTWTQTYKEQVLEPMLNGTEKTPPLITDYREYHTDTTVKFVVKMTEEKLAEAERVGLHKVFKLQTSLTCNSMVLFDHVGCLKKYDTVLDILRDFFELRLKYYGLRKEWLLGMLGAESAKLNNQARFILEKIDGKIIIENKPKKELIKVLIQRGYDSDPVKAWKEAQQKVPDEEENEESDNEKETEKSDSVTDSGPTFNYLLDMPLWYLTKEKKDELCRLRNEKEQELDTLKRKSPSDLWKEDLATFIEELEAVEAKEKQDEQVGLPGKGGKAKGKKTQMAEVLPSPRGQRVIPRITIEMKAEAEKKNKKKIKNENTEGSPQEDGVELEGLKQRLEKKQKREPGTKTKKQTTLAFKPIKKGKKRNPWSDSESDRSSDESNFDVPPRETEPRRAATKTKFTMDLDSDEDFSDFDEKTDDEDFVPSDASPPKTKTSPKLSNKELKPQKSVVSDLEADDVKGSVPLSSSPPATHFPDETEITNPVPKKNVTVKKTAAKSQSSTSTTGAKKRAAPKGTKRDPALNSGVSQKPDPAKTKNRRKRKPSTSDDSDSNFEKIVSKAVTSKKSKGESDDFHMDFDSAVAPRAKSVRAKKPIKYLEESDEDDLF

- Activity (Calf thymus DNA [3]): 10 nm
- inhibition [5]: Active
- KSV (Calf thymus DNA [7]): 1.02 ×10⁵ /M
- Kb (Calf thymus DNA [9]): 1.68 ×10⁵ /M
- Drug uptake (A549 [11]): Active
- inhibition [12]: Active
SMILES: COc1ccc(CNc2c3ccc(Cl)cc3nc3ccc(OC)cc23)cc1
- Activity (A549 [1]): 21.23%
- Activity (A549 [2]): Active
- Activity (A549 [4]): 60.83%
- Activity (A549 [6]): 3.24%
- Activity (A549 [8]): 62.04%
- Activity (A549 [10]): 4.23%
